CRFBP-R2 block – antagonists of CRF-BP/CRF-R2 complex, primary screen, cell-based, HEK293, calcium dye fluorescence, uHTS; CRF-induced calcium fluorescence; inhibition, % at 11.8 µM; 350,000 compounds, 0.59% hits; AID 588475, 2011;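 active means inhibition of the ligand-induced calcium signal above about 50% at the single tested concentration, limit read from the data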
UPR XBP1 act – activators of adaptive XBP1 UPR arm, primary screen, cell-based, CHO-XBP1 luciferase reporter, luminescence, uHTS. IRE1-XBP1 UPR activation; percent of tunicamycin response, DMSO as zero. activation, % at 20 µM. 330,000 compounds, 0.33% hits;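 active means versus positive control, 20 µM dose yields 30% or more activation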
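Material: CHO-XBP1 cells stably carrying IRE1-XBP1-driven luciferase reporter | Medium: F12 with 10% serum | Compound dosing: 20 µM single concentration, DMSO 1% | Incubation: Overnight seeding at 37 °C, 6 h compound treatment at 37 °C | Detection: Steady-Glo luminescence read | Read-out basis: % activation of reporter signal versus tunicamycin and DMSO controls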
697 NFkB inh – inhibitors of PMA/ionomycin-induced NF-kB reporter, 697 cells, primary screen, B-cell NF-kB inhibitor project, cell-based, luminescence, uHTS. 697 B-cell NF-kB luciferase reporter, 16 h. inhibition, % at 4 µM. 330,000 compounds, 0.33% hits; in the data active means inhibition above about 35%
CHOP UPR activ – activators of apoptotic CHOP UPR arm, primary screen, cell-based, CHO-CHOP luciferase reporter, luminescence, uHTS. UPR activation; percent of tunicamycin response over DMSO baseline. activation, % at 10 µM. 330,000 compounds, 0.34% hits. AID 449763, 2010;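 active means at 10 µM dose, activation of 40% or more, normalized to positive control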
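Assay system: CHO cells with stable CHOP pathway luciferase reporter; Buffer or medium: F12 plus 10% serum; Times: 16-18 h cell attachment, then 6 h compound exposure, 37 °C; Signal: luciferase luminescence; Read-out basis: percent activation relative to tunicamycin control; Control set: tunicamycin high control, DMSO low control.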
Jurkat NFkB inh – inhibitors of induced NF-kB luciferase reporter, primary screen, TCR NF-kB activation inhibitor project, cell-based, luminescence, uHTS | Jurkat, PMA/ionomycin-induced NF-kB luciferase reporter | AID 435003, 2010 | inhibition, % at 4 µM | 330,000 compounds, 0.53% hits; in the data active means inhibition above about 50%
Jurkat NFkB conf – PMA/ionomycin-induced NF-kB reporter inhibitors, Jurkat retest, confirmation, T-cell NF-kB inhibitor project, cell-based, luminescence, single concentration. 2,700 compounds, 27% hits. shares compounds with Jurkat NFkB inh. inhibition, % at 4 µM. Jurkat NF-kB luciferase, 16 h. AID 435020, 2010;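 active means inhibition reaching about 45% at 4 µM in either replicate, limit read from the data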
697 NFkB conf – PMA/ionomycin-induced NF-kB reporter inhibitors, 697 retest, confirmation, B-cell NF-kB inhibitor project, cell-based, luminescence, single concentration; shares compounds with 697 NFkB inh; 697 B-cell NF-kB luciferase, 16 h; inhibition, % at 4 µM; 2,000 compounds, 35% hits; AID 449746, 2010; in the data active means inhibition mostly above about 28%, no sharp cut-off; inactive means mostly below about 22%
CHOP UPR conf – activators of apoptotic CHOP UPR arm, confirmation, cell-based, CHO-CHOP luciferase reporter, single concentration | AID 463112, 2010 | 1,000 compounds, 64% hits | CHO-CHOP cells, CHOP-luciferase reporter luminescence; percent of tunicamycin response, DMSO as zero | activation, % at 10 µM | shares compounds with CHOP UPR activ; in the data active means activation above about 33%
UPR XBP1 confirm – IRE1-XBP1 UPR arm activators, confirmation, cell-based, CHO-XBP1 luciferase reporter, luminescence, single concentration. AID 485299, 2010. shares compounds with UPR XBP1 act. 1,000 compounds, 63% hits. activation, % at 20 µM;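 active means reporter signal at least 30% of the positive control's activation in two or more of four replicate wells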
Hits are given with their value; 0 = inactive; - = not tested or not shown. Compounds with a hit are over-represented: about 1.8% of the library has one in this group of screens.

SMILES	CRFBP-R2 block	UPR XBP1 act	697 NFkB inh	CHOP UPR activ	Jurkat NFkB inh	697 NFkB conf	others
Cc1nc(Sc2nnnn2C)c2c3c(sc2n1)CCC3	0	37	0	0	64	-	Jurkat NFkB conf=53;UPR XBP1 confirm=0
Cn1nc(CC(=O)Nc2ccc3c(c2)CCC3)c2ccccc2c1=O	0	0	41	0	59	47	Jurkat NFkB conf=68
Cc1ccsc1C=Nc1ccc(O)cc1	0	0	0	0	0	-
N#Cc1c(NC(=O)CSc2ncn[nH]2)sc2c1CCCCC2	0	0	70	0	63	59	Jurkat NFkB conf=65
Clc1ccc(-c2cn3ccccc3n2)cc1	0	0	0	0	0	0	Jurkat NFkB conf=0
COc1cc(/C=C2\CC(C(C)(C)C)C/C(=C\c3cc(OC)c(OC)c(OC)c3)C2=O)cc(OC)c1OC (centres undefined)	0	43	0	126	90	-	Jurkat NFkB conf=0;CHOP UPR conf=112;UPR XBP1 confirm=41
COc1cc(/C=C2\CC/C(=C\c3cc(OC)c(OC)c(OC)c3)C2=O)cc(OC)c1OC	0	0	0	0	0	-
COc1ccc(-c2cc3ccccc3cn2)cc1	0	0	0	0	0	-	Jurkat NFkB conf=0
CC(C)C(=O)Nc1cccc(-c2nc3ccccc3o2)c1	0	0	0	0	0	-
COc1cc(/C=C/c2ccc3cccc(O)c3n2)cc(OC)c1OC	0	77	0	339	97	-	Jurkat NFkB conf=0;UPR XBP1 confirm=0
COc1cccc(NC(=O)CN(C)C(=O)CN2C(=O)c3ccc([N+](=O)[O-])cc3C2=O)c1	0	0	0	0	0	-
O=C(Nc1ccc(F)cc1F)N1CCCN(c2ccc([N+](=O)[O-])cn2)CC1	0	0	0	0	0	-
O=C(c1ccc(Br)cc1)c1cc([N+](=O)[O-])ccc1N1CCCCC1	0	32	45	0	75	39	Jurkat NFkB conf=59;UPR XBP1 confirm=0
O=C(OCC(=O)N1CCN(C(=O)COC(=O)c2ccc(O)cc2O)CC1)c1ccc(O)cc1O	0	0	39	0	0	0
Cc1ccsc1/C=N/N=C/c1sccc1C	0	0	0	0	0	0	Jurkat NFkB conf=0
COc1ccc(-n2c(-c3ccc(Br)cc3)c[n+]3c2CCc2ccccc2-3)cc1	0	0	101	0	0	47
CC(C)(C)c1ccc(C(=O)Nc2ccc(CC(=O)O)cc2)o1	0	0	84	0	60	86	Jurkat NFkB conf=73
CCc1cccc(NC(=O)Cn2ncn3c(cc4ccccc43)c2=O)c1	0	0	0	0	0	-
Cc1[nH]c(=O)n(C(C)C)c(=O)c1Br	0	-	-	-	-	-
NC(=O)C[C@H](N)c1cn([C@@H](CC(N)=O)C(=O)N2CCNCC2)nn1	0	0	0	0	0	-
O=C(CN1C(=O)c2ccccc2S1(=O)=O)c1ccc2c(c1)OCCCO2	0	0	94	0	96	89	Jurkat NFkB conf=94
Cc1ccc(C(=O)N/N=C/c2ccc([N+](=O)[O-])s2)cc1	0	0	38	0	64	0	Jurkat NFkB conf=48
Cc1cc2nc(-c3ccc(NC(=O)C(C)C)cc3)oc2cc1C	0	0	0	0	0	0	Jurkat NFkB conf=0
CC(=O)c1cccc(S(=O)(=O)Nc2cc(C(F)(F)F)ccc2N2CCOCC2)c1	0	0	39	0	0	32
CCSC1=C(C#N)C(c2ccc(Cl)cc2)C2=C(CCCC2=O)N1 (centres undefined)	0	0	35	0	0	0
SMILES	CRFBP-R2 block	UPR XBP1 act	697 NFkB inh	CHOP UPR activ	Jurkat NFkB inh	697 NFkB conf	others
S=C(NCCc1ccccc1)NCCc1ccccc1	0	0	0	0	0	-
Cc1cc(C(=O)Nc2sc(C)c(-c3ccc(F)cc3)c2C(N)=O)no1	0	0	0	0	0	0	Jurkat NFkB conf=0
CCC1(c2ccc(F)cc2)NC(=O)N(CC(=O)Nc2ccc(-c3nc4ccc(C)cc4s3)cc2)C1=O (centres undefined)	0	36	0	0	0	-	Jurkat NFkB conf=0;UPR XBP1 confirm=32
Cc1nn(-c2nc3ccccc3[nH]2)c(N)c1-c1ccccc1	0	0	0	0	0	0	Jurkat NFkB conf=0
O=C(CSc1nnnn1C1CC2CCC1C2)Nc1ccnc2ccccc12 (centres undefined)	0	0	95	0	83	96	Jurkat NFkB conf=71
CSC1=NSC2=NC(=O)/C(=C\c3cccs3)C(=N)N12	0	-	-	-	-	-
Cc1c(NC(=O)c2cc(-c3cccs3)nc3ccccc23)c(=O)n(-c2ccccc2)n1C	0	0	39	0	0	0
CC1=Nc2ccccc2/C1=C\c1sc(Nc2ccc(C)cc2)nc1O	0	33	0	0	53	-	Jurkat NFkB conf=61;UPR XBP1 confirm=40
COc1ccc(CCNc2ncnc3sc(C)cc23)cc1OC	0	0	68	0	61	83	Jurkat NFkB conf=73
Cc1ccc(C(=O)Nc2cccc(C(=O)NCc3ccccc3)c2)o1	0	0	36	0	0	0
COc1cc(SC)ccc1C(=O)Nc1nc2ccccc2[nH]1	0	0	92	0	99	98	Jurkat NFkB conf=98
CCOc1ccc2nc(NC(=S)N(C)C)sc2c1	0	0	0	0	0	0	Jurkat NFkB conf=0
COc1ccc(-c2nnc(SCC(=O)/C(C#N)=C(\C)N)o2)cc1	0	0	0	0	0	-	Jurkat NFkB conf=0
Cc1ccc(-c2nnc(/C=C/c3ccccc3)o2)cc1	0	0	0	0	0	0	Jurkat NFkB conf=0
COc1ccc2oc(=O)c(C(=O)Nc3ccccc3O)cc2c1	0	0	0	0	0	0	Jurkat NFkB conf=0
O=C(Nc1nc2cc3c(cc2s1)OCCO3)c1cccs1	0	0	0	0	0	0	Jurkat NFkB conf=0
CCOc1ccc(NC(=O)CN(C)C(=O)c2ccc(N3CCCCCC3)c([N+](=O)[O-])c2)cc1OCC	0	0	42	0	0	0

High-throughput results (PubChem BioAssay)
